The values below come from ChEMBL document CHEMBL2163334, “Discovery of highly potent and selective pan-Aurora kinase inhibitors with enhanced in vivo antitumor therapeutic index” (J Med Chem, 2012).

Data set [1] addresses T1, Aurora kinase B (Homo sapiens, UniProt Q96GD4). Briefly: Binding affinity to Aurora kinase B catalytic domain by competition binding assay.
Data set [2] deals with HCT-116. Briefly: Antiproliferative activity against human HCT116 cells after 72 hrs by BrdU-based ELISA. The format is functional, cell-based. The following applies: HCT-116, 72 h. Summed up: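 HCT-116 cells in McCoy's 5A with 10% FBS and pen/strep, seeded 800 cells/well, left overnight at 37 °C, 5% CO2. Nine-point 3-fold serial dilutions in DMSO added for 72 h; BrdU colorimetric ELISA read at 450 and 690 nm. IC50 is the concentration halving proliferation; duplicate runs averaged.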

Data set [3] has as its target T2, Aurora kinase A (Homo sapiens, UniProt O14965).
T2 sequence (O14965 whole entry): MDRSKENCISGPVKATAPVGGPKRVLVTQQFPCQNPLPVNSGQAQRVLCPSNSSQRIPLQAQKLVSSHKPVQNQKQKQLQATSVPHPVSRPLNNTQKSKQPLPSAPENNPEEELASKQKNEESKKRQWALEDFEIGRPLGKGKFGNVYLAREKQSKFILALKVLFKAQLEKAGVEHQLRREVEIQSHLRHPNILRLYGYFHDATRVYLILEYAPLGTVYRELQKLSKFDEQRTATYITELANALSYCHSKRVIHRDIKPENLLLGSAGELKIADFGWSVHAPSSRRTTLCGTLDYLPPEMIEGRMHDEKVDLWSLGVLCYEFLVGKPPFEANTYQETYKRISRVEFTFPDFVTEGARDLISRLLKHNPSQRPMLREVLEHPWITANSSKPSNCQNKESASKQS
Briefly: Binding affinity to Aurora kinase A catalytic domain by competition binding assay.

Data set [4] concerns the target T1, Aurora kinase B. As to the kind of experiment: Inhibition of Aurora kinase B-mediated histone H3 Ser10 phosphorylation in human HCT116 cells after 2 hrs by sandwich ELISA. The format is cell-based, HCT-116. An outline of the steps: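 HCT-116 cells seeded 4 × 10⁴/well, 4-6 h at 37 °C, then arrested overnight (16-18 h) with nocodazole at 66 ng/mL final. Treated 2 h with nine-point 3-fold dilutions in DMSO; lysed with phosphatase inhibitor, phospho-H3 (Ser10) sandwich ELISA read at 450 nm. IC50 = 50% inhibition of phosphorylation; duplicate runs averaged.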
In general terms: ELISA stands for enzyme-linked immunosorbent assay.

Data set [5] can be described thus: Clearance in Sprague-Dawley rat at 1 mg/kg, iv administered using PEG400/water as vehicle. The format is ADME, organism-based. More on the design: dose 1 mg/kg, route intravenous. The following applies: in vivo. An outline of the steps:
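SD rats fasted overnight, given 1 mg/kg iv in PEG400/water (3:1, v/v); three per arm. Blood into K3 EDTA at 5, 15, 30 min, 1, 2, 4, 6, 24 h, spun at 4 °C; plasma extracted with six volumes acetonitrile plus internal standard and quantified by LC-MS/MS (C8 column, formic acid/ACN gradient).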

SMILES strings stand for the structures.

T1 sequence (Q96GD4 whole entry, the tested form may be a part): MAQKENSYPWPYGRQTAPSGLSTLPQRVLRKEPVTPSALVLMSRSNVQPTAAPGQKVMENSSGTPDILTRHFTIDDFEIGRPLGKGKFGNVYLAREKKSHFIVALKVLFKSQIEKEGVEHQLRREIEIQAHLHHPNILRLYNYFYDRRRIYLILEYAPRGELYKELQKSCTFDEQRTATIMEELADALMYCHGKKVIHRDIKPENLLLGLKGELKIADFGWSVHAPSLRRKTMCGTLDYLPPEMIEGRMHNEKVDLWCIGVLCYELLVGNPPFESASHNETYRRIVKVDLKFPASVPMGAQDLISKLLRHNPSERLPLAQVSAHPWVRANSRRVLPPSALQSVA

As to `Cc1cc(Nc2nc(Sc3ccc(NC(=O)CN4CC[C@@H](OCCN5CCOCC5)C4)cc3)nn3cccc23)n[nH]1`, the Kd (usually the concentration at which binding is half-saturated) stood at 6.6 nM in data set [1] and 11 nM in data set [3]. Also, the IC50 (in general, the concentration that gives 50% inhibition) in data set [2] came out at 17.8 nM; in data set [4], 43.4 nM.
The like results for `Cc1cc(Nc2nc(Sc3ccc(NC(=O)CN4CC[C@@H](NS(C)(=O)=O)C4)cc3)nn3cccc23)n[nH]1` were, in that order, 3.2 nM, 12.3 nM, 270 nM and 362 nM.
The like results for `Cc1cc(Nc2nc(Sc3ccc(NC(=O)CN4CC[C@@H](OC(C)(C)C)C4)cc3)nn3cccc23)n[nH]1` were, in that order, 3.6 nM, 25 nM, 2.6 nM and 8.9 nM.
The like results for `Cc1cc(Nc2nc(Sc3ccc(NC(=O)CN4CC[C@@H](OCCN5CCN(C)CC5)C4)cc3)nn3cccc23)n[nH]1` were, in that order, 2.9 nM, 12.5 nM, 29.8 nM and 169 nM.
`Cc1cc(Nc2nc(Sc3ccc(NC(=O)CN4CC[C@@H](C(=O)N5CCC(O)CC5)C4)cc3)nn3cccc23)n[nH]1`: the values for the Kd in data set [1] and in data set [3] were 3.7 nM and 4 nM, respectively. Moreover, the IC50 was found to be 105 nM in data set [2] and 293 nM in data set [4].
For the compound `Cc1cc(Nc2nc(Sc3ccc(NC(=O)CN4CC[C@@H](OCCCN5CCOCC5)C4)cc3)nn3cccc23)n[nH]1`, the Kd turned out to be 3.7 nM in data set [1] and 5.1 nM in data set [3]. Also, the IC50 in data set [2] stood at 10.8 nM; in data set [4], 27.1 nM.
The like results for `Cc1cc(Nc2nc(Sc3ccc(NC(=O)CN4CC[C@@H](C(=O)NCCN5CCOCC5)C4)cc3)nn3cccc23)n[nH]1` were, in that order, 2.9 nM, 6.3 nM, 19 nM and 63.2 nM.
For `Cc1cc(Nc2nc(Sc3ccc(NC(=O)CN4CC[C@@H](OCCO)C4)cc3)nn3cccc23)n[nH]1`, the Kd was 1.7 nM in data set [1] and 4.5 nM in data set [3]. Further, the IC50 worked out at 5 nM in data set [2] and 13 nM in data set [4].
The like results for `Cc1cc(Nc2nc(Sc3ccc(NC(=O)CN4CC[C@H](C(=O)N5CCCC5)C4)cc3)nn3cccc23)n[nH]1` were, in that order, 1.9 nM, 10.1 nM, 16.7 nM and 37.6 nM.
For `Cc1cc(Nc2nc(Sc3ccc(NC(=O)CN4CC[C@@H](O)C4)cc3)nn3cccc23)n[nH]1`, the Kd in data set [1] was 6.6 nM; in data set [3], 10.5 nM. The IC50 in data set [2] turned out to be 74 nM; in data set [4] it was 103 nM.
For the compound `Cc1cc(Nc2nc(Sc3ccc(NC(=O)CN4CCC(C(=O)N5CCCC5)C4)cc3)nn3cccc23)n[nH]1` (racemic), the Kd in data set [1] is 2.4 nM; in data set [3] it was 8.8 nM. For the same compound, the concentration for half-maximal inhibition (IC50) was determined as 2.9 nM in data set [2] and 9 nM in data set [4].
For `Cc1cc(Nc2nc(Sc3ccc(NC(=O)CN4CC[C@@H](C(=O)N5CCOCC5)C4)cc3)nn3cccc23)n[nH]1`, the equilibrium dissociation constant (Kd) is 2.6 nM in data set [1] and 4 nM in data set [3]. Also, the IC50 in data set [2] amounted to 3.9 nM; in data set [4], 14.6 nM.
The like results for `Cc1cc(Nc2nc(Sc3ccc(NC(=O)CN4CC[C@H](O)C4)cc3)nn3cccc23)n[nH]1` were, in that order, 14.8 nM, 39 nM, 227 nM and 420 nM.
The like results for `Cc1cc(Nc2nc(Sc3ccc(NC(=O)CN4CC[C@@H](C(=O)NC5CCC5)C4)cc3)nn3cccc23)n[nH]1` were, in that order, 3.3 nM, 4.2 nM, 1.3 nM and 9.3 nM.
As to `Cc1cc(Nc2nc(Sc3ccc(NC(=O)CN4CC[C@@H]([S+]([O-])C(C)(C)C)C4)cc3)nn3cccc23)n[nH]1` (stereo partly drawn), the Kd was 3.1 nM in data set [1] and 2.8 nM in data set [3]. Moreover, the IC50 stood at 3.4 nM in data set [2] and 11.9 nM in data set [4].
As to `Cc1cc(Nc2nc(Sc3ccc(NC(=O)CN4CC[C@@H](C(=O)N5CCCCC5)C4)cc3)nn3cccc23)n[nH]1`, the Kd in data set [1] was determined as 2.9 nM; in data set [3], 6.4 nM. Moreover, the IC50 came out at 3.2 nM in data set [2] and 10 nM in data set [4].
The like results for `Cc1cc(Nc2nc(Sc3ccc(NC(=O)CN4CCC(C(=O)C(C)(C)C)C4)cc3)nn3cccc23)n[nH]1` (racemic) were, in that order, 6.1 nM, 16.9 nM, 12.5 nM and 44.8 nM.
For the compound `Cc1cc(Nc2nc(Sc3ccc(NC(=O)CN4CC[C@@H](C(=O)N5CCCC5)C4)cc3)nn3cccc23)n[nH]1`, the dissociation constant Kd came out at 2.5 nM in data set [1] and 6.3 nM in data set [3]. In addition, the IC50 amounted to 2.2 nM in data set [2] and 6.3 nM in data set [4].
For the compound `Cc1cc(Nc2nc(Sc3ccc(NC(=O)CN4CC[C@@H](S(=O)(=O)C(C)(C)C)C4)cc3)nn3cccc23)n[nH]1`, the Kd was 4.3 nM in data set [1] and 4 nM in data set [3]. The concentration for half-maximal inhibition (IC50) in data set [2] was 9.2 nM; in data set [4], 28.6 nM.
`COCCO[C@@H]1CCN(CC(=O)Nc2ccc(Sc3nc(Nc4cc(C)[nH]n4)c4cccn4n3)cc2)C1`: the Kd in data set [1] came out at 3.1 nM; in data set [3], 11.5 nM. The IC50 stood at 3.1 nM in data set [2] and 6.2 nM in data set [4]. Moreover, the clearance (commonly the volume of plasma or blood freed of the substance per unit of time) in data set [5] was determined as 62 mL/min/kg.
On to `Cc1cc(Nc2nc(Sc3ccc(NC(=O)CN4CC[C@@H](C(=O)NC(C)(C)C)C4)cc3)nn3cccc23)n[nH]1`, for which the dissociation constant (Kd) in data set [1] worked out at 3.1 nM; in data set [3], 5.6 nM. Further, the values for the IC50 in data set [2] and in data set [4] were 1 nM and 6.2 nM, respectively. In addition, the clearance in data set [5] was 48 mL/min/kg.
Turning to `Cc1cc(Nc2nc(Sc3ccc(NC(=O)CN4CC[C@@H](NC(=O)C(C)C)C4)cc3)nn3cccc23)n[nH]1`, the Kd was determined as 5.7 nM in data set [1] and 13.1 nM in data set [3]. The IC50 in data set [2] turned out to be 46.5 nM; in data set [4], 114 nM.
Regarding `Cc1cc(Nc2nc(Sc3ccc(NC(=O)CN4CC[C@@H](C(=O)NCC(F)(F)F)C4)cc3)nn3cccc23)n[nH]1`, the Kd was 2.2 nM in data set [1] and 2.5 nM in data set [3]. In addition, the IC50 in data set [2] worked out at 0.9 nM; in data set [4] it was 7 nM. In data set [5], this compound showed a clearance of 35 mL/min/kg.
Consider `Cc1cc(Nc2nc(Sc3ccc(NC(=O)CN4CC[C@@H](C(=O)Nc5ccc(F)cc5)C4)cc3)nn3cccc23)n[nH]1`, for which the Kd in data set [1] was determined as 6.9 nM; in data set [3] it was 19.5 nM. Also, the IC50 in data set [2] was determined as 3.8 nM; in data set [4] it was 42.2 nM.
Regarding `Cc1cc(Nc2nc(Sc3ccc(NC(=O)CN4CC[C@@H](SC(C)(C)C)C4)cc3)nn3cccc23)n[nH]1`, the Kd came out at 14.2 nM in data set [1] and 25.2 nM in data set [3]. In addition, the IC50 in data set [2] is 19.3 nM; in data set [4] it was 94.5 nM.
